# Screening data as filed in PubChem.
# E-selectin induc – E-selectin induction on HUVECs. activation, % at 7.58 µM. AID 686992. HUVEC E-selectin immunofluorescence imaging; normalized: neutral wells 0, TNF-alpha wells 100. 260,000 compounds, 0.37% hits;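 active = mean E-selectin-positive cell signal at least 10% of the positive control, reached in at least 60% of replicates, without over 20% cell loss; inconclusive = no rule given, readout overlaps actives, possibly toxicity-flagged; inactive = the rest, including those meeting only one limit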
# Target sequence (P16581 whole entry, looked up): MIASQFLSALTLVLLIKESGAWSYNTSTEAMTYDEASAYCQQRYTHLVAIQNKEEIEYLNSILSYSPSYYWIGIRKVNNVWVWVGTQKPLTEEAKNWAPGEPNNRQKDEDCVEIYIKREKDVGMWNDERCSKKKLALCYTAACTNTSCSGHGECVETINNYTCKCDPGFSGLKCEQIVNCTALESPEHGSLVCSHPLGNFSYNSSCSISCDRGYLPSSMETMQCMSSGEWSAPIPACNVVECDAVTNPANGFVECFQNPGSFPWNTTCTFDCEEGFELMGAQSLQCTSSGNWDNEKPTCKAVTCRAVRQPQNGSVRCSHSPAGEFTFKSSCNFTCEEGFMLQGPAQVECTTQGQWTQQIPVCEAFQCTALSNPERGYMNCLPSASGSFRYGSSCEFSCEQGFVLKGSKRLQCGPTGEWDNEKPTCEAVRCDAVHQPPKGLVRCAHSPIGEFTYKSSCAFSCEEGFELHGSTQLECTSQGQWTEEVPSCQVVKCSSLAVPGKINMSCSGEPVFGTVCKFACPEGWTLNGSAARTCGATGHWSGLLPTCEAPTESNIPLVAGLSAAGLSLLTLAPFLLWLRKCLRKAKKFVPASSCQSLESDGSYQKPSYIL
#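 Assay system: HUVEC, human umbilical vein endothelial cells / Amount: 3,000 HUVEC/well / Controls: TNF-alpha positive control, DMSO neutral control / Compound dosing: single concentration / Medium: EGM-2 over gelatin coat / Evaluation: percent E-selectin-positive cells / Signal: immunofluorescence imaging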
# DENV2 CPE – protects cells from dengue virus 2 cytopathic effect; DENV2-infected cells, cytopathic effect rescue, plate reader; CPE inhibition, % at 9.99 µM; 350,000 compounds, 1.7% hits; in the data active = CPE inhibition above about 20%, passing the limit was not always enough; inconclusive = no clear call, values can overlap the other calls; tested in BHK-21 cells;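 also: 0% = median of neutral control wells and 100% = median of positive control wells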
# ERAP1 HTS inh – inhibitors of human ERAP1 aminopeptidase. 340,000 compounds, 0.15% hits. AID 652197. inhibition, % at 10.7 µM. recombinant ERAP1, Leu-AMC fluorescence, 60 min. Q9NZ08;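 active = mean replicate inhibition of at least 30%, or all replicates individually reaching that 30% level; inactive = mean below 30% and not every replicate reaching it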;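 also: 0% = neutral control wells and 100% = L-leucinethiol positive control wells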
# SIRT5 inh – sirtuin-5 (human) deacylase inhibition | 330,000 compounds, 1.1% hits | inhibition, % at 15 µM | Purified SirT5, succinyl-peptide AMC, trypsin-coupled fluorescence | AID 652115; in the data active = inhibition above about 15%; inconclusive = no clear call, values can overlap the other calls
# PglD DTNB – blocks C. jejuni PglD acetyltransferase activity; purified PglD enzyme, DTNB colorimetric CoA detection; 360,000 compounds, 0.098% hits; inhibition, % at 12.5 µM; in the data active = inhibition above about 16%, passing the limit was not always enough; inconclusive = no clear call, values can overlap the other calls
# * hit, by the source's call; ? = inconclusive; . = no result given; ! = not active in a repeat. Most compounds without a hit are left out; they make up all but 2.5% or so of the library.
SMILES,E-selectin induc,DENV2 CPE,ERAP1 HTS inh,SIRT5 inh,PglD DTNB
CO[C@@H]1CN(C)C(=O)c2ccc(NC(=O)Nc3cccc(F)c3)cc2OC[C@@H](C)N(C(C)=O)C[C@H]1C,0,109*,.,2,5
O=S(=O)(O)c1ccc(O)c2cc(Nc3ccccc3)ccc12,1,-5,4,63*,2
CO[C@H]1CN(C)C(=O)c2cc(NC(C)=O)ccc2OC[C@H](C)N(C(=O)c2ccccn2)C[C@H]1C,0,10,5,-3,1
C[C@@H]1CN([C@@H](C)CO)C(=O)c2cc(NC(=O)Nc3ccc4c(c3)OCO4)ccc2O[C@@H]1CN(C)CC1CCCCC1,19,-3,3,9,-3
CO[C@@H]1CN(C)C(=O)c2ccc(NC(=O)Nc3ccccc3)cc2OC[C@@H](C)N(C(C)=O)C[C@@H]1C,0,51*,0,2,10
Cc1cc(N/N=C/c2ccc(O)cc2)c2cccc(C)c2n1,.,-26,5,21*,-8
CCNC(=O)CNC(=O)c1nn(Cc2ccccc2)c(=O)c2ccccc12,0,-6,-1,-2,-1
Cc1ccc(S(=O)(=O)c2cc(Nc3ccccc3)ccc2O)cc1,0,?,1,.,-2
Cc1ccccc1CS(=O)(=O)c1snnc1C,-2,.,.,.,.
Cc1ccc(N=Nc2ccc(O)cc2)c(Br)c1,.,0,3,7,-4
NC(=S)c1ccc[n+]([O-])c1,3,7,10,.,-1
Cc1ccc(OCC(=O)Nc2ccc(S(=O)(=O)N(C)C3CCN(C)CC3)cc2)c(C)c1,1,-4,90*,-2,-1
COCC(=O)N1CCCCN2[C@H](C1)[C@@H](c1ccc(C#Cc3cccnc3)cc1)[C@@H]2CO,0,23*,-1,-13,0
C[C@@H]1CCCCO[C@@H](CN(C)Cc2ccc(C(F)(F)F)cc2)[C@H](C)CN([C@H](C)CO)C(=O)c2cc(NS(=O)(=O)c3ccc(Cl)cc3)ccc2O1,0,.,3,16*,0
CSc1ccccc1OCc1cc(C(=O)N2CCc3[nH]cnc3C2c2ccccn2)no1 (stereo not drawn),-1,50*,0,-2,-3
CO[C@@H]1CN(C)C(=O)c2cc(NC(C)=O)ccc2OC[C@@H](C)N(C(=O)C2CC2)C[C@@H]1C,0,-10,0,-3,2
CC(C)CC#Cc1ccc2c(c1)O[C@H](CN(C)C(=O)c1ccccc1F)[C@@H](C)CN([C@@H](C)CO)S2(=O)=O,0,32*,4,9,3
Cc1ccc(S(=O)(=O)Nc2ccc3c(c2)C(=O)N([C@H](C)CO)C[C@@H](C)[C@H](CN(C)S(=O)(=O)c2cccs2)OCCCC[C@H](C)O3)cc1,0,?,-1,17*,-2
CCCCCCOc1ccc(N2C(=O)CC(N3CCN(CCN=CC4=C(O)CC(C)(C)CC4=O)CC3)C2=O)cc1 (stereo not drawn),.,1,1,-2,.
Cn1cccc1C(=O)c1cccc([N+](=O)[O-])c1,0,1,-4,17*,.
N#Cc1ccccc1Sc1ccccc1C(=O)OCC(=O)NC12CC3CC(CC(C3)C1)C2,0,.,.,.,.
N#Cc1cccc(-c2ccc3c(c2)[C@H]2[C@H](CCN2Cc2ccncc2)[C@H](CO)N3)c1,0,50*,3,1,-1
Cc1ccc(S(=O)(=O)N(C)C[C@@H]2OCCCC[C@@H](C)Oc3ccc(NS(=O)(=O)c4c(C)noc4C)cc3C(=O)N([C@@H](C)CO)C[C@@H]2C)cc1,.,-10,-3,5,0
C[C@@H]1CN([C@H](C)CO)C(=O)c2cccc(NS(=O)(=O)c3ccccc3)c2O[C@H]1CN(C)CC1CCCCC1,0,-5,0,3,2
CC1CN(CCN2CC(C)N(C=O)CC2C)C(C)CN1C=O (stereo not drawn),-1,?,-2,6,0
SMILES,E-selectin induc,DENV2 CPE,ERAP1 HTS inh,SIRT5 inh,PglD DTNB
C[C@@H]1CN([C@@H](C)CO)C(=O)Cc2cc(NC(=O)NC3CCCCC3)ccc2O[C@@H]1CN(C)Cc1ccc(Cl)c(Cl)c1,-4,59*,-1,-3,-2
CC1(OC(=O)CCc2ccccc2)C(=O)C=C2C=C(c3ccc(C#N)cc3)N(c3ccccc3)C=C2C1=O (stereo not drawn),2,41*,1,.,2
C/C=C/c1cnc2c(c1)C(=O)N([C@@H](C)CO)C[C@H](C)[C@H](CN(C)Cc1cncnc1)O2,0,37*,1,1,3
C[C@H]1CN([C@@H](C)CO)C(=O)c2cccc(NC(=O)Nc3ccc(F)cc3)c2O[C@H]1CN(C)Cc1ccncc1,58*,-3,-1,1,-3
COc1ccc2c3c([nH]c2c1)[C@H](CO)N(C(=O)C1CC1)CC31CN(C(=O)NC(C)C)C1,0,30*,2,2,.
O=S(=O)(c1ccccc1F)N1CC[C@@H]2[C@@H](CO)Nc3ccc(-c4cccc(F)c4)cc3[C@@H]21,-1,-19,-1,6,-39
C[C@H](CO)N1C[C@H](C)[C@@H](CN(C)Cc2ccccc2)Oc2ccc(NS(=O)(=O)c3ccc(F)cc3)cc2C1=O,0,-5,-3,-1,0
CCCn1cccc(C(=O)Nc2ccc(OC)cc2)c1=O,1,-5,0,-9,6
COC(=O)c1cc(-c2ccccc2)sc1NC(=O)CN1C(=O)c2ccccc2C1=O,.,.,.,.,1
C[C@@H]1CCCCO[C@H](CN(C)C(=O)Nc2ccc(F)cc2)[C@@H](C)CN([C@H](C)CO)C(=O)c2cc(NS(=O)(=O)c3cccs3)ccc2O1,0,22*,-2,2,-4
O=C(CC(=O)NCc1cccnc1)NCc1cccnc1,.,.,.,.,-7
COc1ccc2c3c(n(C)c2c1)[C@@H](CO)N(Cc1ccc(F)cc1)CC31CCN(C)CC1,0,-8,-3,3,.
C[C@H](CO)N1C[C@H](C)[C@H](CN(C)C)Oc2c(NC(=O)c3ccc(-c4nccs4)cc3)cccc2C1=O,13,-4,2,5,-8
CCCCCCCCCCCCCCCC[N+](C)(C)CCN(Cc1ccc(OC)cc1)c1ncccn1,.,.,.,.,-4
CCCNC(=O)N1C[C@@H]2N[C@H](C1)C2c1ccc(-c2ccccc2C)cc1 (stereo partly drawn),0,27*,.,.,.
C=CCN1Cc2ccccc2[C@H]2OC(c3ccc(OCCCO)cc3)=N[C@@]2(CC=C)C1=O,.,12,4,4,8
COC(=O)CC(=O)O[C@H]1C=C[C@@H](NC(=O)OC(C)(C)C)C1,.,-2,-4,-2,-1
C[C@@H](CSc1ccc(Br)cc1)CN1CC[C@H](NC(=O)OCc2ccccc2)CCC1=O,0,75*,-7,4,1
O=S(=O)(N[C@H]1CC[C@H](CCn2cc(-c3cccc(F)c3)nn2)O[C@H]1CO)c1ccc(F)cc1,-1,-6,-2,25*,4
CCN(C(=O)COc1ccc(N(C)S(=O)(=O)c2ccc(NC(C)=O)cc2)cc1)C1CCCCC1,1,18,1,.,0
CO[C@@H]1CN(C)C(=O)c2ccc(NS(C)(=O)=O)cc2OC[C@H](C)N(C(=O)C2CCOCC2)C[C@H]1C,0,4,0,2,3
CCn1c(C)c(C)c2cc(C(=O)NCCN3CCOCC3)ccc21,.,-6,1,0,5
O=C1c2ccccc2CN1CCSC(=S)N1CCOCC1,.,21*,0,-1,2
